Laboratory results as given in ChEMBL document CHEMBL3046871, “Antimicrobial and antiprotozoal activities of secondary metabolites from the fungus Eurotium repens” (Med Chem Res, 2012).
Converted amounts (≈) assume the structure as drawn. The source made the active and inactive calls. The rule behind the calls is not given here.

Key:
[1] = test system: Escherichia coli; assay: Antibacterial activity against Escherichia coli ATCC 35218; format: functional, organism-based
[2] = test system: Mycobacterium intracellulare; assay: Antibacterial activity against Mycobacterium intracellulare ATCC 23068; format: functional, organism-based
[3] = test system: Pseudomonas aeruginosa; assay: Antibacterial activity against Pseudomonas aeruginosa ATCC 27853; format: functional, organism-based
[4] = test system: Plasmodium falciparum; assay: Antimalarial activity against chloroquine-sensitive Plasmodium falciparum D6 after 72 hr by plasmodial LDH assay; format: functional, organism-based
Procedure, shortened: (§1)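 Compounds dissolved in DMSO (2 mg/ml stock), serially diluted. Culture at 2% parasitemia and 2% hematocrit in RPMI 1640 with 10% human serum and 60 μg/ml amikacin, under 90% N2/5% O2/5% CO2, 37°C for 72 h. LDH read-out: Malstat reagent 30 min, then NBT/PES 1 h in dark, acetic acid stop, absorbance 650 nm. IC50 from dose–response curves. Chloroquine positive control; 0.25% DMSO vehicle.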

[5] = test system: Staphylococcus aureus; assay: Antibacterial activity against Staphylococcus aureus ATCC 29213 at 20 ug/ml; format: functional, organism-based
[6] = test system: Pichia kudriavzevii; assay: Antifungal activity against Pichia kudriavzevii ATCC 6258 at 20 ug/ml; format: functional, organism-based
[7] = test system: Cryptococcus neoformans; assay: Antifungal activity against Cryptococcus neoformans ATCC 90113 at 20 ug/ml; format: functional, organism-based
[8] = test system: Staphylococcus aureus; assay: Antibacterial activity against methicillin-resistant Staphylococcus aureus ATCC 33591 at 20 ug/ml; format: functional, organism-based
[9] = test system: Nakaseomyces glabratus; assay: Antifungal activity against Candida glabrata ATCC 90030; format: functional, organism-based
[10] = test system: Leishmania donovani; assay: Antileishmanial activity against promastigote form of Leishmania donovani after 48 hr by alamar blue assay; format: functional, organism-based
Procedure, shortened: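 A 3-day-old promastigote culture grown in RPMI 1640 with 10% FCS at 26°C was diluted to 5 × 10^5/ml. Drug dilutions were made directly in the cell suspension, then incubated 48 h at 26°C. Growth was read by Alamar blue fluorescence (ex 544/em 590 nm). IC50 came from dose–response curves, with pentamidine and amphotericin B as standards.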

[11] = test system: Vero; assay: Cytotoxicity against Chlorocebus aethiops (African green monkey) Vero cells after 48 hr by neutral red assay; format: cell-based, Chlorocebus sabaeus
[12] = test system: Aspergillus fumigatus; assay: Antifungal activity against Aspergillus fumigatus ATCC 204305; format: functional, organism-based
[13] = test system: Candida albicans; assay: Antifungal activity against Candida albicans ATCC 90028; format: functional, organism-based
[14] = test system: Plasmodium falciparum; assay: Antimalarial activity against chloroquine-resistant Plasmodium falciparum W2 after 72 hr by plasmodial LDH assay; format: functional, organism-based; procedure, shortened: as §1
[15] = test system: Staphylococcus aureus; assay: Antibacterial activity against methicillin-resistant Staphylococcus aureus ATCC 33591; format: functional, organism-based
[16] = test system: Cryptococcus neoformans; assay: Antifungal activity against Cryptococcus neoformans ATCC 90113; format: functional, organism-based
[17] = test system: Nakaseomyces glabratus; assay: Antifungal activity against Candida glabrata ATCC 90030 at 20 ug/ml; format: functional, organism-based
[18] = test system: Pichia kudriavzevii; assay: Antifungal activity against Pichia kudriavzevii ATCC 6258; format: functional, organism-based
[19] = test system: Staphylococcus aureus; assay: Antibacterial activity against Staphylococcus aureus ATCC 29213; format: functional, organism-based
[20] = Leishmania donovani, 48 h, read-out: IC50
[21] = Plasmodium falciparum, D6, 72 h, read-out: IC50
[22] = Plasmodium falciparum, W2, 72 h, read-out: IC50

SMILES	Activity [1]	Activity [2]	Activity [3]	IC50 [4]	Activity [5]	Activity [6]	Activity [7]	Activity [8]	IC50 [9] [µg/mL]	IC50 [10, 20] [µg/mL]	IC50 [11]	Activity [12]	Activity [13]	IC50 [14]	IC50 [4, 21] [µg/mL]	IC50 [15] [µg/mL]	IC50 [14, 22] [µg/mL]	IC50 [16] [µg/mL]	Activity [17]	IC50 [19] [µg/mL]	other results
CCC/C=C/C=C/c1c(O)cc(CC=C(C)C)c(O)c1C=O [DIHYDROAUROGLAUCIN]	inactive	inactive	inactive	Not Active	inactive	inactive	inactive	inactive	2.39 (≈ 7.96 µM)	20 (≈ 66.6 µM)	Non-toxic	inactive	inactive	Not Active	–	–	–	–	–	–	–
CCCCC/C=C/c1c(O)cc(CC=C(C)C)c(O)c1CO	inactive	inactive	inactive	–	inactive	inactive	inactive	–	7.17 (≈ 23.6 µM)	19 (≈ 62.4 µM)	Non-toxic	inactive	inactive	–	3 (≈ 9.85 µM)	12 (≈ 39.3 µM)	2.8 (≈ 9.2 µM)	–	–	–	–
Cc1c(O)cc(O)c2c1COC2=O [5,7-DIHYDROXY-4-METHYLPHTHALIDE]	inactive	inactive	inactive	Not Active	inactive	inactive	–	inactive	–	–	Non-toxic	inactive	inactive	Not Active	–	–	–	18.1 (≈ 100 µM)	inactive	–	IC50 [10]: Not Active
C[C@@H]1[C@H](O)[C@@H](C)/C=C/C=C/C=C/C=C/C=C/C=C/C=C/[C@H](O[C@@H]2O[C@H](C)[C@@H](O)[C@H](N)[C@@H]2O)C[C@@H]2O[C@](O)(C[C@@H](O)C[C@@H](O)[C@H](O)CC[C@@H](O)C[C@@H](O)CC(=O)O[C@H]1C)C[C@H](O)[C@H]2C(=O)O [AMPHOTERICIN B]	–	–	–	–	–	–	–	–	0.32 (≈ 0.346 µM)	–	–	–	–	–	–	–	–	1.23 (≈ 1.33 µM)	–	–	IC50 [18]: 0.36 µg/mL (≈ 0.39 µM)
CCCCCCCc1c(O)cc(CC=C(C)C)c(O)c1C=O [FLAVOGLAUCIN]	inactive	inactive	inactive	–	–	inactive	inactive	–	–	23 (≈ 75.6 µM)	Non-toxic	inactive	inactive	–	3 (≈ 9.85 µM)	10.4 (≈ 34.2 µM)	–	–	inactive	14.3 (≈ 47 µM)	–
C/C=C/C=C/C=C/c1c(O)cc(CC=C(C)C)c(O)c1C=O [AUROGLAUCIN]	inactive	inactive	inactive	–	inactive	–	inactive	inactive	7.33 (≈ 24.6 µM)	7.5 (≈ 25.1 µM)	Non-toxic	inactive	inactive	–	–	–	–	–	–	–	IC50 [18]: 10.9 µg/mL (≈ 36.6 µM)
CCC/C=C/c1cc2c(C=O)c(O)c(CC=C(C)C)cc2o1	inactive	inactive	inactive	–	–	inactive	–	–	1.13 (≈ 3.79 µM)	–	Non-toxic	inactive	inactive	–	3 (≈ 10.1 µM)	5.4 (≈ 18.1 µM)	2.8 (≈ 9.38 µM)	5.31 (≈ 17.8 µM)	–	7.75 (≈ 26 µM)	–
C=CC(C)(C)c1[nH]c2c(CC=C(C)C)cc(CC=C(C)C)cc2c1C[C@@H]1NC(=O)[C@H](C)NC1=O [ECHINULIN]	inactive	inactive	inactive	Not Active	inactive	inactive	inactive	inactive	–	–	Non-toxic	inactive	inactive	Not Active	–	–	–	–	inactive	–	IC50 [10]: Not Active
CCCCC/C=C/c1c(O)cc(CC=C(C)C)c(O)c1C=O [TETRAHYDROAUROGLAUCIN]	inactive	inactive	inactive	–	–	inactive	inactive	inactive	6.15 (≈ 20.3 µM)	22 (≈ 72.7 µM)	Non-toxic	inactive	inactive	–	2.8 (≈ 9.26 µM)	–	2.3 (≈ 7.61 µM)	–	–	13.5 (≈ 44.7 µM)	–
